# Where two headings read alike, the source gives them in different places.
# Legend:
# [1] = target: KSR2 in purified KSR2-MEK1 complexes (Homo sapiens, UniProt Q6VAB6); experiment: ATP^biotin probe-labelling competition; type: binding
# [2] = test system: BRAF(V600E)-induced MAPK activation in 293H cells; experiment: BRAF; type: cell-based; conditions: 5 μM, 2 h
# Outline: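 They were then exposed for 2 h to DMSO or 5μM test compound, alongside a reference RAF inhibitor. Cells were collected and western blotted for phospho-MEK1/2 (Ser218/Ser222) and phospho-ERK1/2 (T202/Y204). Primary antibodies were applied overnight in 5% BSA TBS-T.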
# [3] = test system: MEK phosphorylation by BRAF or CRAF; experiment: RAF phosphorylation assay of KSR2-MEK1 or MEK1 in vitro; type: biochemical; conditions: KSR absent or KSR2(A690F) mutant; compound 1 μM
# [4] = target: MEK phosphorylation by BRAF or CRAF (Homo sapiens, UniProt Q6VAB6); experiment: as above; type: biochemical; conditions: KSR2-MEK1; compound 1 μM
# BRAF(F667E) + KSR2:MEK1 = BRAF(F667E) + KSR2:MEK1 (Homo sapiens, UniProt Q6VAB6); experiment: bio-layer inferometry; type: binding; conditions: compound 25 μM
# [5] = test system: ERK phosphorylation in HCT-116 cells; experiment: phospho-ERK western blot; type: cell-based; conditions: APS-2-79 treatment
# [6] = test system: KSR-stimulated MEK and ERK phosphorylation in 293H cells; experiment: KSR-driven MAPK signalling reconstitution; type: cell-based; conditions: 5 μM, 2 h
# [7] = test system: Phospho-AMPK in HCT116 cells; experiment: phospho-AMPK western blot; type: cell-based; conditions: co-treatment with trametinib, 48 h
# Outline: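 HCT116 cells received test compound and/or a MEK inhibitor for 48 h. Lysates were western blotted for phospho-AMPK, phospho-ERK and total MEK, with primary antibodies overnight in 5% BSA TBS-T. Signal was detected by chemiluminescence on a CCD imager, and band intensities were quantified.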
# MEK1 = MEK1 (Oryctolagus cuniculus, UniProt P29678); experiment: ATP^biotin probe-labelling competition; type: binding, rabbit; conditions: read-out: IC50 (ATP), MEK1; free ATP vs 2 μM ATP^biotin, KSR2-MEK1 complexes
# Outline: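 The probe transfers desthio-biotin onto active-site lysines of both KSR2 and MEK1. Biotin, total MEK and total KSR detected by western blot, giving probe-labelling versus ATP level for each partner.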
# MEK1 (1-393) = MEK1 (1-393) (rabbit, UniProt P29678 1-393); experiment: BLI
# KSR2(KD):MEK1 complex = KSR2(KD):MEK1 complex (human | rabbit, UniProt Q6VAB6 634-950; P29678 1-393); experiment: BLI
molecule,measurement,setting,value
"COc1cc2ncnc(Nc3ccc(Oc4ccccc4)cc3)c2cc1OC.Cl [APS-1-68-2, 6,7-Dimethoxy-N-(4-phenoxyphenyl)quinazolin-4-amine hydrochloride]",KSR2-MEK1 probe competition (in words),[1],competitor of probe-labelling
"COc1ccc(Nc2ncnc3cc(OC)c(OC)cc23)cc1.Cl [APS-1-70-1, 6,7-Dimethoxy-N-(4-methoxyphenyl)quinazolin-4-amine hydrochloride]",KSR2-MEK1 probe competition (in words),[1],greatly diminished competition
"COc1cc2ncnc(Nc3ccc(O)cc3)c2cc1OC.Cl [APS-1-82-1, 4-((6,7-Dimethoxyquinazolin-4-yl)amino)phenol hydrochloride]",KSR2-MEK1 probe competition (in words),[1],greatly diminished competition
"COc1cc2ncnc(Nc3ccc(OCc4ccccc4)cc3)c2cc1OC.O=C(O)C(F)(F)F [APS-2-12, N-(4-(Benzyloxy)phenyl)-6,7-dimethoxyquinazolin-4-amine 2,2,2-trifluoroacetate]",KSR2-MEK1 probe competition (in words),[1],diminished
"COc1cc2nccc(Nc3ccc(Oc4ccccc4)cc3)c2cc1OC.Cl [APS-2-16, 6,7-Dimethoxy-N-(4-phenoxyphenyl)quinolin-4-amine hydrochloride]",KSR2-MEK1 probe competition (in words),[1],moderately tolerated
"COc1cc2ncnc(Nc3ccc(Oc4ccccc4)cc3C)c2cc1OC.O=C(O)C(F)(F)F [APS-2-79, 6,7-Dimethoxy-N-(2-methyl-4-phenoxyphenyl)quinazolin-4-amine 2,2,2-trifluoroacetate]",BRAF(V600E)-induced MAPK activation,[2],does not affect
same,MEK phosphorylation by RAF,[3],inactive
same,KSR-stimulated MEK phosphorylation by RAF,[4],markedly reduced
same,assembly of BRAF(F667E) and KSR2-MEK1 (in words),BRAF(F667E) + KSR2:MEK1,did not associate
same,enhancement in the IC90 of trametinib on ERK phosphorylation,[5],twofold enhancement
same,KSR-stimulated MEK and ERK phosphorylation,[6]; KSR(A690F) mutant,significantly diminished the activity
same,KSR-stimulated MEK and ERK phosphorylation,[6]; wild-type KSR,suppressed
same,Phospho-AMPK,[7],remains unchanged
"COc1cc2/c(=N/c3ccc(Oc4ccccc4)cc3)ncn(C)c2cc1OC [APS-3-6, (Z)-N-(6,7-Dimethoxy-1-methylquinazolin-4(1H)-ylidene)-4-phenoxyaniline]",KSR2-MEK1 probe competition (in words),[1],greatly diminished
"COc1cc2ncnc(Nc3ccc(Oc4ccccc4)c(C)c3C)c2cc1OC.Cl [APS-3-77, N-(2,3-Dimethyl-4-phenoxyphenyl)-6,7-dimethoxyquinazolin-4-amine hydrochloride]",assembly of BRAF(F667E) and KSR2-MEK1 (in words),BRAF(F667E) + KSR2:MEK1,did not impede
same,IC50,[1],> 10 µM
same,KSR2-MEK1 probe competition (in words),[1],essentially inactive
"Nc1ncnc2c1ncn2[C@@H]1O[C@H](COP(=O)(O)OP(=O)(O)OP(=O)(O)O)[C@@H](O)[C@H]1O [ATP, reference compound]",IC50,MEK1,133 µM
same,IC50,"[1]; read-out: IC50 (ATP), KSR2, free ATP vs 2 μM ATP^biotin, KSR2-MEK1 complexes",86 µM
"B-RAF (modified variant for high-yield expression in E. coli) (enzyme, biotinylated with EZ-Link Sulfo-NHS-Biotin) RDSSDDWEIPDGQITVGQRIGSGSFGTVYKGKWHGDVAVKMLNVTAPTPQQLQAFKNEVGVLRKTRHVNILLFMGYSTKPQLAIVTQWCEGSSLYHHLHASETKFEMKKLIDIARQTARGMDYLHAKSIIHRDLKSNNIFLHEDNTVKIGDFGLATVKSRWSGSHQFEQLSGSILWMAPEVIRMQDSNPYSFQSDVYAFGIVLYELMTGQLPYSNINNRDQIIFMVGRGSLSPDLSKVRSNCPKRMKRLMAECLKKKRDERPSFPRILAEIEELARELSG",Kd,MEK1 (1-393),0.051 µM
"B-RAF(F667E) (in the modified variant for E. coli expression) (enzyme, biotinylated with EZ-Link Sulfo-NHS-Biotin) RDSSDDWEIPDGQITVGQRIGSGSFGTVYKGKWHGDVAVKMLNVTAPTPQQLQAFKNEVGVLRKTRHVNILLFMGYSTKPQLAIVTQWCEGSSLYHHLHASETKFEMKKLIDIARQTARGMDYLHAKSIIHRDLKSNNIFLHEDNTVKIGDFGLATVKSRWSGSHQFEQLSGSILWMAPEVIRMQDSNPYSFQSDVYAFGIVLYELMTGQLPYSNINNRDQIIEMVGRGSLSPDLSKVRSNCPKRMKRLMAECLKKKRDERPSFPRILAEIEELARELSG",Kd,KSR2(KD):MEK1 complex,1.99 µM

# Reference: article PMC5161575 (Nature, 2016)
